NTR1 agonist: agonists of human NTR1, primary screen, imaging, U2OS cells, beta-arrestin-GFP, high content; activation, % at 20 µM; NTR1-U2OS beta-arrestin-GFP spot imaging, agonist mode; AID 493036, 2011; 330,000 tested, 0.17% active;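 active means activation at or above 40% of the spot to cytoplasm intensity ratio, with at least 20 cells analyzed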;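 further: 0% = DMSO without peptide and 100% = 100 nM NTR1 peptide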
TAAR1 ag: human TAAR1 agonists, primary screen, Fluo-8 calcium fluorescence, CHO RD-HGA16 cells; vehicle wells 0%, saturating PEA agonist 100%; 360,000 tested, 0.99% active; AID 624467, 2012; activation, % at 3 µM; Trace amine-associated receptor 1 (Homo sapiens), Q96RJ0;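 active means activation above the mean activation of all test compounds in the run plus 3 SD, cut at about 38% in these data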
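Benchmarks: low control DMSO, high control PEA (EC100); System: CHO RD-HGA16 cells carrying human TAAR1 plus Gα16; Detection: Fluo-8 fluorescence, 5 s baseline then 140 s kinetic read; Schedule: 17-24 h plating, Fluo-8 75 min 37 °C, 30 min RT; Read-out basis: % activation from peak over basal fluorescence ratio, DMSO-to-PEA scaled.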
TAAR1 antagonist: human TAAR1 antagonists, primary screen, Fluo-8 calcium fluorescence, CHO RD-HGA16 cells; 360,000 tested, 1.5% active; Trace amine-associated receptor 1 (Homo sapiens), Q96RJ0; inhibition, % at 3 µM; antagonist; AID 624466, 2012;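 active means inhibition above a per-plate cutoff, the mean inhibition of test compounds on that plate plus 3 SD, cut at about 49% in these data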;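 further: 0% = DMSO plus EC80 beta-PEA response and 100% = DMSO alone without agonist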
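Assay system: RD-HGA16 CHO cells with stable hTAAR1 and Gα16 / Reagent: EC80 β-phenethylamine stimulus / Doses: 3 µM, single point / Timing: dye loading 75 min at 37 °C, then 30 min room temperature / Measured by: Fluo-8 intracellular calcium dye fluorescence, real-time kinetic reads / Controls: vehicle wells and EC80 agonist wells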
OX1R antag-1: OX1R (HCRTR1) antagonists, primary screen, fluorescence, CHO/OX1R cells, Fluo-8 calcium, orexin A. Orexin/Hypocretin receptor type 1 (Homo sapiens), O43613. Fluo-8 calcium fluorescence. inhibition, % at 5 µM. 330,000 tested, 0.43% active. AID 434989, 2010;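 active means inhibition above its plate's threshold, mean inhibition of all tested compounds on the plate plus 3 SD, cut at about 37% in these data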;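 further: 0% = orexin A challenge wells and 100% = SB-334867-A antagonist wells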
Target sequence (O43613 whole entry, looked up): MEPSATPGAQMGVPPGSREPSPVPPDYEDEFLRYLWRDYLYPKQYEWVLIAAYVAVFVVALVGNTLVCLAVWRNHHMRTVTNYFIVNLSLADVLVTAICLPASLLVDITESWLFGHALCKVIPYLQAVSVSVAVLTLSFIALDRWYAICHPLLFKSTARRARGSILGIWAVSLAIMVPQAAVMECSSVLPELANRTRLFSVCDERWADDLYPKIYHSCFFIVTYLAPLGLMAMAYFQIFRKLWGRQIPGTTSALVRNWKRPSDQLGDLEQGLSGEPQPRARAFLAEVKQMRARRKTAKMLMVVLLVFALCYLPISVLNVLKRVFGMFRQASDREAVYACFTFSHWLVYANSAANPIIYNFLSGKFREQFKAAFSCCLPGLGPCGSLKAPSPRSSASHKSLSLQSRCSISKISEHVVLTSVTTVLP
OX1R antag-2: antagonists of human orexin 1 receptor (OX1R) | OX1R-expressing cells, FRET antagonist read-out | Orexin/Hypocretin receptor type 1 (Homo sapiens), O43613 | AID 485270, 2010 | 330,000 tested, 1.8% active | inhibition, % at 6.6 µM; in the data active means inhibition mostly above about 38%, no sharp cut-off; inactive means mostly below about 40%;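 further: 0% = agonist challenge alone and 100% = reference antagonist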
CHO parental Ca: ATP-evoked calcium signal inhibitors, parental CHO, primary screen, counter-screen for OX1R antagonist project, cell-based, fluorescence, Fluo-8 calcium dye; inhibition, % at 5.6 µM; AID 463079, 2010; 330,000 tested, 0.63% active; parental CHO-K1, ATP-induced calcium, Fluo-8 fluorescence;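 active means inhibition above that plate's mean sample inhibition plus 3 SD, cut at about 26% in these data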;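 further: 0% = ATP-challenged DMSO wells and 100% = DMSO wells without ATP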
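Test system: parental CHO cells; detection: calcium-sensitive Fluo-8 fluorescence; evaluation: percent inhibition of calcium signal; also added: ATP as calcium-mobilizing challenge; repeats: one well per compound; control set: ATP-challenged DMSO wells low, unchallenged DMSO wells high; compound: single nominal dose of 5.6 µM per compound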
* hit, by the source's call; nt = no result shown. Only some compounds are listed: those with a hit (about 4% of all), similar ones and a draw of the others.

SMILES	NTR1 agonist	TAAR1 ag	TAAR1 antagonist	OX1R antag-1	OX1R antag-2	CHO parental Ca
COCc1[nH]nc2c1C(c1ccc(F)cc1)N(Cc1ccccc1)C2=O (stereo not given)	nt	3	-5	nt	nt	nt
COC(=O)C1=C(C)N(Cc2ccccc2C(F)(F)F)C(=NCc2ccc(OC)cc2)NC1CCc1ccccc1 (stereo not given)	nt	15	2	nt	nt	nt
COC(/C(=N/O)c1ccc(Cl)cc1)c1ccccc1 (stereo not given)	7	8	33	13	31	60*
NC(=O)c1cc([N+](=O)[O-])ccc1NCC1CCCCC1	8	38*	-15	-21	-2	-19
CCOc1ccccc1N1CCN(c2nc3ccccc3nc2C(C#N)C(=O)OC)CC1 (stereo not given)	12	4	6	-5	11	-12
O=C(Nc1ccc2c(c1)OCO2)c1ccc(Br)c(S(=O)(=O)N2CCCC2)c1	0	9	24	-4	27	-16
Cc1ccc2c(c1)N(C(=O)CCC(=O)N1CCN(c3cccc(C)c3C)CC1)CCO2	25	-2	27	-28	40*	-24
COc1ccc(COc2cc(-c3cccc(OC)c3)nc3ccc(NC(C)=O)cc23)cc1	6	5	59*	-9	28	-8
C#CCOCCOCCOCCNc1nc(N2CCN(C(=O)CCCCCCCCCCNC(=O)Cn3cc(C[C@@H](C)O)nn3)CC2)nc(N2CCN(C(=O)CCCCCCCCCCNC(=O)[C@H](CO)n3cc(CCCSC)nn3)CC2)n1	2	3	49*	11	-12	-2
CN1CCCCC(NC(=O)CCl)C1=O (stereo not given)	nt	1	-12	nt	nt	nt
Oc1ccc(Nc2nc3ccccc3nc2Nc2ccc(O)cc2)cc1	-1	nt	nt	8	23	35*
Clc1ccc(COn2c(-c3ccc(Cl)cc3)nc3ccccc32)cc1	4	11	9	-29	17	-28
COc1cc(C(=O)OCC(=O)c2c[nH]c3ccccc23)ccc1OCC(=O)N1CCOCC1	-1	5	6	-15	1	-2
COC(=O)c1c(C)[nH]c(C=O)c1-c1ccccc1	2	2	12	-12	11	-12
CCOc1ccc(OCCC(=O)OC(C)C(=O)Nc2ccc(C(C)=O)cc2)cc1 (stereo not given)	-1	6	-5	-25	4	-8
Nc1c2c(nc3sc4c(c13)CCCC4)-c1ccccc1CC2	17	-3	9	-7	72*	-10
CCNc1ccc(S(=O)(=O)N2CCOCC2)cc1NCC(=O)Nc1cccc(Br)c1	nt	13	53*	nt	nt	nt
C=CCn1c(SCC(=O)NCCO)nc2sc(C)c(C)c2c1=O	0	-1	5	-22	24	-5
CC(C)N1CCc2c(sc(NC(=O)c3ccc([N+](=O)[O-])o3)c2C(N)=O)C1	0	-1	-12	-9	93*	-11
COc1cccc(C(=O)C[n+]2cccc3cc(OC)ccc32)c1	-4	4	-11	-17	34*	-13
O=[N+]([O-])c1ccc(/C=[N+](\[O-])CCO)o1	-2	0	-4	-14	47*	-7
O=C(Nc1ccccc1)c1cccc(N2C(=O)C3C4C=CC(C5CC45)C3C2=O)c1 (stereo not given)	0	8	24	-22	7	-30
COC(=O)c1c(NC(=O)c2ccc([N+](=O)[O-])o2)sc2c1CCN(C(C)C)C2	2	-1	-8	-19	65*	-11
Cc1[nH]c2ccccc2c1CC(=O)Nc1ccc(Nc2cccnc2)c(-c2ccc(-c3ccccc3)cc2F)c1	nt	1	7	nt	nt	nt
Cc1ccc(S(=O)(=O)N2[C@@H](c3ccc(Br)cc3)C(C(=O)O)=CC[C@H]2c2ccc(C(C)C)cc2)cc1	9	0	3	54*	20	75*
SMILES	NTR1 agonist	TAAR1 ag	TAAR1 antagonist	OX1R antag-1	OX1R antag-2	CHO parental Ca
FC(F)Oc1ccc(NC(=S)NC2CCCCCCC2)cc1	1	3	8	24	29	37*
O=C(O)c1ccc(OCC(O)Cn2c3ccccc3c3ccccc32)cc1 (stereo not given)	2	17	45	32	13	38*
CN1/C(=C/C(=O)COC(=O)CN2C(=O)C3CC=CCC3C2=O)C(C)(C)c2ccccc21 (stereo not given)	nt	2	20	nt	nt	nt
CCOc1ccccc1N1CCN(C2=C(NS(=O)(=O)c3cccs3)C(=O)c3ccccc3C2=O)CC1	10	4	23	-42	24	-35
O=C(N/N=C/c1sc(N2CCOCC2)nc1-c1ccccc1)c1cccc(S(=O)(=O)N2CCCC2)c1	2	14	52*	-5	18	-10
Cn1cc(CNCc2cn(C)nc2-c2ccc(C3CCCCC3)cc2)cn1	0	8	-10	-9	5	-16
CC(C)NC(=O)c1noc2cc([N+](=O)[O-])ccc12	-1	10	-5	-15	67*	-5
COc1ccc(/C=N\NC(=O)c2ccccc2)cc1COc1ccc(F)cc1	1	1	31	-3	1	-1
C#CCOCCOCCOCCNc1nc(N2CCN(C(=O)Cn3cc(CCO)nn3)CC2)nc(N2CCN(C(=O)[C@H](Cc3ccc(O)cc3)n3cc(CCO)nn3)CC2)n1	nt	13	-18	nt	nt	nt
Cc1ccc(C(=O)N2CCC(Cc3ccccc3)CC2)cc1S(=O)(=O)N1CCOCC1	0	3	-11	nt	nt	nt
CCCCCc1nc2sc3c(c2c(=O)n1NC(=O)c1ccc([N+](=O)[O-])cc1)CC(C)(C)OC3	3	7	25	-30	53*	0
COc1ccccc1C(=O)Nc1ccc2c(c1)nc1n2CCSC1	1	3	7	8	54*	-12
O=c1oc(-c2ccc([N+](=O)[O-])cc2)nc2ccc(O)cc12	3	4	17	-11	75*	7
CC(C)(C)C(=O)NC(=S)NNC(=O)C(c1ccccc1)c1ccccc1	18	nt	nt	93*	1	79*
CC(=O)N(CN1C(=O)c2ccc([N+](=O)[O-])cc2C1=O)c1cccc(C(=O)O)c1	1	4	-13	1	52*	13
C/C(=N\NC(=O)c1cc(Br)ccc1O)c1cccc(NC(=O)c2ccccc2F)c1	3	4	-19	-15	59*	-8
c1ccc(-c2nnc(OCC3CCCO3)c3ccccc23)cc1 (stereo not given)	0	12	17	-24	27	-5
CCN(CC(=O)NCc1cccs1)C(=O)c1ccc(S(=O)(=O)N(C)c2ccccc2)cc1	1	4	16	-10	4	-9
O=C(CSc1ncnc2c1cnn2-c1ccccc1)Nc1ccccc1	2	40*	46	-4	11	5
